# Assay results from different studies.
# Target: Mitogen-activated protein kinase kinase kinase 10 (MAP3K10, Homo sapiens, UniProt Q02779)
SMILES,test,conditions,remaining binding
C[C@H]1CCN(c2nccc(-c3cnn4ncccc34)n2)C1,binding,1 µM,100%
c1ccc(N2CCN(Cc3nc4ccccc4[nH]3)CC2)nc1,"binding, competition with immobilised ligand",1 µM,93%
COc1cnc(Nc2cccc(S(N)(=O)=O)c2)nc1N1CCN(c2ccccc2)CC1,"binding, competition with immobilised ligand",1 µM,89%
FC(F)(F)Oc1cccc(-c2cnc3ccc(-c4ccncc4)nn23)c1,"cell-free assay, competition with immobilised ligand",5 µM,58%
O=C(c1ccc(Nc2ncc(Cl)c(-c3cc4ccccc4s3)n2)cc1)N1CCC(N2CCCC2)CC1,"binding, competition with immobilised ligand",1 µM,3.5%
COc1ncc2cc3ccccc3nc2c1C#N,"cell-free assay, competition with immobilised ligand",5 µM,79%
c1cnn2ncc(-c3ccnc(N4CCC45COC5)n3)c2c1,binding,1 µM,100%
C=CC(=O)N1CCC(C(=O)NCC(=O)N2CCN(c3nc(-c4cnc(N)nc4C(F)F)nc(N4CCOCC4)n3)CC2)CC1,"binding, competition with immobilised ligand",1 µM,99%
c1cncc(-c2cccc(Nc3nccc(NC4CCCCC4)n3)c2)c1,"binding, competition with immobilised ligand",10 µM,49%
O=c1nc(-c2ccccn2)sc2ccccc12,"binding, competition with immobilised ligand",1 µM,100%
O=C(NCCCN1CCOCC1)c1ccc(Nc2nccc(-c3cc4ccccc4s3)n2)cc1,"binding, competition with immobilised ligand",1 µM,37%
N[C@@H]1CCN(c2nccc(-c3cnn4ncccc34)n2)C1,binding,1 µM,100%
O=C(Nc1c[nH]nc1C(=O)NC1CCNCC1)c1cc(F)cc(F)c1,"binding, competition with immobilised ligand",1 µM,100%
COc1ccc2c(c1)O[C@H](c1ccc(OC)c(OC)c1)C[C@@H]2NC(=O)C1(c2ccc3c(c2)OC(F)(F)O3)CC1,"cell-free assay, competition with immobilised ligand",1 µM,97%
CC1CCCN1c1nccc(-c2cnn3ncccc23)n1 (stereo not drawn),binding,1 µM,100%
CN1CCN(c2cnc3c(C4CCN(C(=O)c5ccc(OC(F)(F)F)cc5N)CC4)ncnc3c2)CC1,"cell-free assay, competition with immobilised ligand",1 µM,100%
Cc1cnc(Nc2ccc(C(=O)N3CCC(N4CCCC4)CC3)cc2)nc1-c1cc2ccccc2s1,"binding, competition with immobilised ligand",1 µM,0%
CN(C)c1nccc(-c2cnn3ncccc23)n1,binding,1 µM,98%
COc1cc(-c2cn(C3CCc4ccccc4N(CC(F)(F)F)C3=O)nn2)ccc1-n1ccc(C)n1 (stereo not drawn),"cell-free assay, competition with immobilised ligand",1 µM,96%
CN(C)c1nccc(-c2cnc3ncccn23)n1,binding,1 µM,72%
C[C@H](c1ccnc(Nc2nc3ccc(-c4cc(N(C)C)ncn4)cc3[nH]2)c1)N1CCN(C(=O)CC(F)(F)F)CC1,"cell-free assay, competition with immobilised ligand",0.1 µM,100%
